Experimental data published in ChEMBL document CHEMBL2311332, “Epidithiodiketopiperazine as a pharmacophore for protein lysine methyltransferase G9a inhibitors: reducing cytotoxicity by structural simplification” (Bioorg Med Chem Lett, 2013).
Activity calls are given as the source filed them. The calls are words filed in the database; no cut-off is given here.

Assays:
[1] = target: T1, Histone-lysine N-methyltransferase EHMT2 (Homo sapiens, UniProt Q96KQ7); test: Inhibition of protein lysine methyltransferase G9a (unknown origin) by modified ELISA assay
T1 sequence (Q96KQ7 whole entry): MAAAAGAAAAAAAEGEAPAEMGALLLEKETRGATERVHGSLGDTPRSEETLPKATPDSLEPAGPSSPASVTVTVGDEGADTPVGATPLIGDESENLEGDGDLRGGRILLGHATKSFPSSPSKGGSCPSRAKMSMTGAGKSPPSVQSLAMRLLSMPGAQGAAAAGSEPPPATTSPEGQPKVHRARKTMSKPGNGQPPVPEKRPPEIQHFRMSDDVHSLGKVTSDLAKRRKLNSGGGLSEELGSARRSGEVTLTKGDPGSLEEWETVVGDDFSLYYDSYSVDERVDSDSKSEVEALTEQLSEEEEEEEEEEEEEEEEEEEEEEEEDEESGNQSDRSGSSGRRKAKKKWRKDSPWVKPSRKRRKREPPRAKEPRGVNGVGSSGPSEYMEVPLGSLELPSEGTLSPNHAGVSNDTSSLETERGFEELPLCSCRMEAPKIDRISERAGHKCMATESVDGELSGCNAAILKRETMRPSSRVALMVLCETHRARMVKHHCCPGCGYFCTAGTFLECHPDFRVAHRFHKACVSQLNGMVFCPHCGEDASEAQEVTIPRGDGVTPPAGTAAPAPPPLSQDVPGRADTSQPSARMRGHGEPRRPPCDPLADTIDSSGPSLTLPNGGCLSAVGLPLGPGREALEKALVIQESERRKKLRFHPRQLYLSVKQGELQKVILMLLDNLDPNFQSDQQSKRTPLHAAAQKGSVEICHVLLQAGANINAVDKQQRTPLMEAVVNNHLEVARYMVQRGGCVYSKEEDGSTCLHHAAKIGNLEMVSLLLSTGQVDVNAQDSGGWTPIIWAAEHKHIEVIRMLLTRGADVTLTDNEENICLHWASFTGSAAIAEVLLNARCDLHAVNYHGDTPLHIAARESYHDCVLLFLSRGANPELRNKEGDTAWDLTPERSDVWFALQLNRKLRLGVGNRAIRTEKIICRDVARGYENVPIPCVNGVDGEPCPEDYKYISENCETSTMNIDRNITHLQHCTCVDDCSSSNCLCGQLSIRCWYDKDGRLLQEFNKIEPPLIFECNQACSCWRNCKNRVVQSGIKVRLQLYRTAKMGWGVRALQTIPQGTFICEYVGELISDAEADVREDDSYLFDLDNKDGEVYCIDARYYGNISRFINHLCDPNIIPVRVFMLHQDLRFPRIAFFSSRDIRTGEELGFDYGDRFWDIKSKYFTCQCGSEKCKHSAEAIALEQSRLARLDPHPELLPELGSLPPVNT

[2] = target: Thioredoxin reductase (Homo sapiens) (UniProt Q16881+Q9NNW7+Q86VQ6); test: Inhibition of thioredoxin reductase (unknown origin) assessed as reduction of DTNB at 10 uM; type: protein assay
[3] = test system: HL-60; test: Cytotoxicity against human HL60 cells at 3 to 30 uM after 4 hrs by Alamar Blue assay; type: cell-based; conditions: hl-60, 4 h
Method in brief: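 HL-60 cells were exposed to the derivatives for 4 h. Cell viability was then read by alamarBlue.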

[4] = target: T1, Histone-lysine N-methyltransferase EHMT2; test: Inhibition of protein lysine methyltransferase G9a (unknown origin) by ELISA assay

| Structure (SMILES) | IC50 [1] | inhibition [2] | Activity [3] | IC50 [4] |
| --- | --- | --- | --- | --- |
| CN1C(=O)[C@@H]2C[C@@]3([C@@]45C[C@H]6C(=O)N(C)[C@@H](CO)C(=O)N6[C@@H]4Nc4ccccc45)c4ccccc4N[C@H]3N2C(=O)[C@@H]1CO | > 100 µM | – | – | – |
| CN1C(=O)C23CCCN2C(=O)C1(CO)SS3 (racemic) | 5.2 µM | inactive | Non-toxic | – |
| CN1C(=O)[C@@]23C[C@]4([C@]56C[C@@]78S[C@](CO)(C(=O)N7[C@H]5Nc5ccccc56)N(C)C8=O)c5ccccc5N[C@@H]4N2C(=O)[C@@]1(CO)S3 | > 100 µM | – | – | – |
| CN1C(=O)[C@@]23C[C@]4([C@]56C[C@@]78SS[C@@](CO)(C(=O)N7[C@H]5Nc5ccccc56)N(C)C8=O)c5ccccc5N[C@@H]4N2C(=O)[C@]1(CO)SS3 [CHAETOCIN] | 7.2 µM | – | – | – |
| CN1C(=O)C23CCCN2C(=O)C1(CO)SSS3 (racemic) | 5.3 µM | inactive | Non-toxic | – |
| CN1C(=O)C2(S)CCCN2C(=O)C1(S)CO (racemic) | 13.1 µM | – | Non-toxic | – |
| CN1C(=O)[C@]23C[C@@]4([C@@]56C[C@]78SS[C@](CO)(C(=O)N7[C@@H]5Nc5ccccc56)N(C)C8=O)c5ccccc5N[C@H]4N2C(=O)[C@@]1(CO)SS3 | 6.4 µM | – | – | – |
| CN1C(=O)[C@@]23C[C@]4([C@]56C[C@@]78SS[C@](CO[Si](C)(C)C(C)(C)C)(C(=O)N7[C@H]5Nc5ccccc56)N(C)C8=O)c5ccccc5N[C@@H]4N2C(=O)[C@@]1(CO[Si](C)(C)C(C)(C)C)SS3 | 7.2 µM | – | – | – |
| CN1C(=O)[C@]23C[C@H]4c5ccccc5N[C@H]4N2C(=O)[C@]1(CO[Si](C)(C)C(C)(C)C)SS3 | 23.5 µM | – | – | – |
| CN1C(=O)[C@H]2C[C@]3([C@]45C[C@@H]6C(=O)N(C)[C@H](CO)C(=O)N6[C@H]4Nc4ccccc45)c4ccccc4N[C@@H]3N2C(=O)[C@H]1CO | > 100 µM | – | – | > 50 µM |
| CN1C(=O)[C@@]23C[C@@H]4c5ccccc5N[C@@H]4N2C(=O)[C@@]1(CO[Si](C)(C)C(C)(C)C)SS3 | 3.3 µM | – | – | – |
| CN1C(=O)[C@@]2(S)C[C@]3([C@]45C[C@]6(S)C(=O)N(C)[C@](S)(CO)C(=O)N6[C@H]4Nc4ccccc45)c4ccccc4N[C@@H]3N2C(=O)[C@@]1(S)CO | 27.1 µM | – | – | – |
